Measurements reported in ChEMBL document CHEMBL2331327, “Bioactive abietane and ent-kaurane diterpenoids from Isodon tenuifolius” (J Nat Prod, 2013).
pIC50: −log10 of the molar value.

Legend:
MCF7 = assay: Cytotoxicity against human MCF7 cells assessed as inhibition of cell viability after 48 hrs by MTT assay; type: functional, cell-based; settings: MCF7, 48 h
Procedure, shortened: (§1)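 Cells grown in RPMI-1640 or DMEM with 10% FBS, 37 °C, 5% CO2. Adherent lines seeded at 1 × 10^5 cells/mL and allowed 12 h to attach; suspension cells seeded just before dosing. Compounds tested at various concentrations in triplicate for 48 h; cisplatin and paclitaxel as positive controls. MTT added for 4 h at 37 °C, then lysis in 20% SDS−50% DMF and OD read at 595 nm. IC50 by Reed and Muench method.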

A549 = assay: Cytotoxicity against human A549 cells assessed as inhibition of cell viability after 48 hrs by MTT assay; type: functional, cell-based; settings: A549, 48 h; procedure, shortened: as §1
HL-60 = assay: Cytotoxicity against human HL60 cells assessed as inhibition of cell viability after 48 hrs by MTT assay; type: functional, cell-based; settings: HL-60, 48 h; procedure, shortened: as §1
SW480 = assay: Cytotoxicity against human SW480 cells assessed as inhibition of cell viability after 48 hrs by MTT assay; type: functional, cell-based; settings: SW480, 48 h; procedure, shortened: as §1
SMMC-7721 = assay: Cytotoxicity against human SMMC7721 cells assessed as inhibition of cell viability after 48 hrs by MTT assay; type: functional, cell-based; settings: SMMC-7721, 48 h; procedure, shortened: as §1
RAW264.7 [1] = assay: Cytotoxicity against mouse RAW264.7 cells assessed as inhibition of cell viability after 18 hrs by MTS assay; type: cell-based; settings: raw264.7, 18 h
Procedure, shortened: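 RAW264.7 cells seeded at 2 × 10^5 cells/well and preincubated 24 h, then exposed to compounds (DMSO solutions) at given concentrations for 18 h. MTS added for 4 h and absorbance read at 490 nm. Viability expressed relative to untreated cells as 100%.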

RAW264.7 [2] = assay: Inhibition of nitric oxide production in LPS-stimulated mouse RAW264.7 cells measured after 18 hrs by Griess reagent based multilabel plate reader analysis; type: functional, cell-based; settings: RAW264.7, 18 h
Procedure, shortened: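 RAW264.7 macrophages in RPMI 1640 with 10% FBS at 2 × 10^5 cells/well, preincubated 24 h at 37 °C, 5% CO2. Then 18 h with 1 μg/mL LPS plus serial dilutions of compound (DMSO stock diluted in medium; top concentration 25 μM). Supernatant mixed 1:1 with Griess reagent, 5 min, absorbance at 570 nm, in triplicate. MG-132 as positive control.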

SMILES: CC(=O)O[C@H]1C(=O)[C@@]2(C)[C@H]([C@H](OC(=O)c3ccccc3)[C@]3(O)C[C@H](OC(=O)[C@H](O)[C@@H](NC(=O)c4ccccc4)c4ccccc4)C(C)=C1C3(C)C)[C@]1(OC(C)=O)CO[C@@H]1C[C@@H]2O [PACLITAXEL]
- pIC50 (MCF7): > 8.10
- pIC50 (A549): > 8.10
- pIC50 (HL-60): > 8.10
- pIC50 (SW480): 6.82
- pIC50 (SMMC-7721): > 8.10

SMILES: CC(C)c1cc2c3c(c1)[C@H](O)C[C@H]1[C@](C)(CO)CC[C@H](O2)[C@]31C [ISOABIETENIN A]
- pIC50 (MCF7): < 5.00
- Activity (RAW264.7 [1]): Non-toxic
- pIC50 (A549): < 5.00
- pIC50 (HL-60): < 5.00
- pIC50 (SW480): < 5.00
- pIC50 (SMMC-7721): < 5.00
- pIC50 (RAW264.7 [2]): < 4.60

SMILES: COC[C@H]1C(=O)[C@]23C[C@H]1C[C@H](OC(C)=O)[C@H]2[C@]1(C)[C@@H](OC(C)=O)C[C@H](O)C(C)(C)[C@H]1C(=O)[C@@H]3O [TENUIFOLIN M]
- pIC50 (MCF7): < 5.00
- Activity (RAW264.7 [1]): Non-toxic
- pIC50 (A549): < 5.00
- pIC50 (HL-60): 5.36
- pIC50 (SW480): < 5.00
- pIC50 (SMMC-7721): < 5.00
- pIC50 (RAW264.7 [2]): < 4.60

SMILES: C=C1C(=O)[C@@]23CC(=O)[C@@H]4C(C)(C)[C@@H](O)C[C@H](O)[C@@]4(C)[C@@H]2[C@@H](OC(C)=O)C[C@@H]1C3 [TENUIFOLIN I]
- pIC50 (MCF7): 5.52
- Activity (RAW264.7 [1]): Non-toxic
- pIC50 (A549): 5.35
- pIC50 (HL-60): 6.10
- pIC50 (SW480): 5.37
- pIC50 (SMMC-7721): 5.72
- pIC50 (RAW264.7 [2]): 5.24

SMILES: C=C1C(=O)[C@@]23CC(=O)[C@@H]4C(C)(C)[C@@H](OC(C)=O)CC[C@@]4(C)[C@@H]2[C@@H](O)[C@H](O)[C@@H]1C3 [TENUIFOLIN J]
- pIC50 (MCF7): < 5.00
- Activity (RAW264.7 [1]): Non-toxic
- pIC50 (A549): < 5.00
- pIC50 (HL-60): 5.42
- pIC50 (SW480): < 5.00
- pIC50 (SMMC-7721): 5.20
- pIC50 (RAW264.7 [2]): 5.06

SMILES: C=C1[C@@H]2C[C@H](O)[C@H]3[C@]4(C)CC[C@H](O)C(C)(C)[C@H]4CC[C@]3(C2)[C@@H]1O [TENUIFOLIN B]
- pIC50 (MCF7): < 5.00
- Activity (RAW264.7 [1]): Non-toxic
- pIC50 (A549): < 5.00
- pIC50 (HL-60): < 5.00
- pIC50 (SW480): < 5.00
- pIC50 (SMMC-7721): < 5.00
- pIC50 (RAW264.7 [2]): < 4.60

SMILES: C=C1C(=O)[C@@]23CC[C@@H]4C(C)(C)[C@H](O)CC[C@@]4(C)[C@@H]2[C@@H](O)C[C@@H]1C3 [TENUIFOLIN A]
- pIC50 (MCF7): < 5.00
- Activity (RAW264.7 [1]): Non-toxic
- pIC50 (A549): < 5.00
- pIC50 (HL-60): 5.33
- pIC50 (SW480): < 5.00
- pIC50 (SMMC-7721): 5.13
- pIC50 (RAW264.7 [2]): 5.16

SMILES: C=C1[C@@H]2C[C@H](O)[C@H]3[C@]4(C)CC[C@H](O)C(C)(C)[C@H]4C(=O)C[C@]3(C2)[C@@H]1O [TENUIFOLIN E]
- pIC50 (MCF7): < 5.00
- Activity (RAW264.7 [1]): Non-toxic
- pIC50 (A549): < 5.00
- pIC50 (HL-60): < 5.00
- pIC50 (SW480): < 5.00
- pIC50 (SMMC-7721): < 5.00
- pIC50 (RAW264.7 [2]): < 4.60

SMILES: C=C1[C@@H]2C[C@H](OC(C)=O)[C@H]3[C@]4(C)[C@@H](OC(C)=O)C[C@H](O)C(C)(C)[C@H]4C[C@H](O)[C@]3(C2)[C@@H]1O [TENUIFOLIN D]
- pIC50 (MCF7): < 5.00
- Activity (RAW264.7 [1]): Non-toxic
- pIC50 (A549): < 5.00
- pIC50 (HL-60): < 5.00
- pIC50 (SW480): < 5.00
- pIC50 (SMMC-7721): < 5.00
- pIC50 (RAW264.7 [2]): < 4.60

SMILES: C=C1[C@@H]2C[C@H](O)[C@H]3[C@@]4(C)[C@H](C[C@H](OC(C)=O)[C@]3(C2)[C@@H]1O)C(C)(C)[C@@H](OC(C)=O)C[C@@H]4O [ADENANTHIN E]
- pIC50 (MCF7): < 5.00
- Activity (RAW264.7 [1]): Non-toxic
- pIC50 (A549): < 5.00
- pIC50 (HL-60): < 5.00
- pIC50 (SW480): < 5.00
- pIC50 (SMMC-7721): < 5.00
- pIC50 (RAW264.7 [2]): < 4.60
